“Also recorded” adds a separate entry of the source. Values belong to the molecule of their own block, whether it stands above or below them. No end group written: not given here.
Assays:
DQ6 [1] = test: Peptide elution and HPLC-MS/MS, DQ6; design: species or system human; conditions: 293T DQ6+Ii+DM, 2 independent experiments
Procedure, shortened: (§1)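 About 1×10^9 sorted, stably transduced 293T cells expressing DQ+Ii or DQ+Ii+DM were lysed. DQ was captured with anti-DQ mAb SPVL3 on protein A beads. Bound peptides were eluted, separated by HPLC and sequenced by HPLC-MS/MS. Nested Ii-derived peptides were assigned to the CLIP1 core or the CLIP2 register. Results come from 2 independent experiments.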

DQ1 [2] = test: Cell surface CLIP by flow cytometry, 293T cells expressing DQ1; format: cell-based, human; conditions: 293T DQ1, even in the absence of DM, CerCLIP.1 mAb
Procedure, shortened: (§2)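 Human 293T cells (no endogenous Ii, DM or DQ) were lentivirally transduced with full-length DQ α/β (T2A-linked, GFP vector), Ii, and DM (mCherry vector). They were sorted for GFP, DQ and mCherry. Surface staining used PerCP-Cy5.5 Cer.CLIP1 and biotinylated SPVL3 anti-DQ with streptavidin-APC or -PE-Cy7. Gating was on matched GFP/mCherry levels. Read-outs were MFI and the CLIP/DQ MFI ratio with vs without DM, from 3 independent experiments, mean + SD.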

DQ molecules = test: Peptide elution and HPLC-MS/MS, several DQ molecules reported together; design: species or system human
Procedure, shortened: as §1

DQ6 [3] = test: Cell surface CLIP by flow cytometry, 293T cells expressing DQ6; format: cell-based, human; conditions: CerCLIP.1 mAb
Procedure, shortened: as §2

DQ alleles in T2 cells = format: cell-based, human; conditions: T2 lymphoblastoid cells, absence or presence of HLA-DM, flow cytometry
Procedure, shortened: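 Human B-cell hybrid T2 line (endogenous Ii, MHC class II region deleted) expressing each DQ allele with or without HLA-DM. Cells surface-stained with PerCP-Cy5.5 anti-CLIP (Cer.CLIP1) and biotinylated anti-DQ (SPVL3) detected by streptavidin-APC or -PE-Cy7, alongside isotype-matched controls. Analysed by flow cytometry.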

DQ8 [4] = test: Cell surface CLIP by flow cytometry, 293T cells expressing DQ8; format: cell-based, human
Procedure, shortened: as §2

DQ2-8 [5] = test: Cell surface CLIP by flow cytometry, 293T cells expressing DQ2-8 trans-dimer; format: cell-based, human
Procedure, shortened: as §2

DQ8-2 [6] = test: Cell surface CLIP by flow cytometry, 293T cells expressing DQ8-2 trans-dimer; format: cell-based, human
Procedure, shortened: as §2

DQ2 [7] = test: Cell surface CLIP by flow cytometry, 293T cells expressing DQ2; format: cell-based, human
Procedure, shortened: as §2

DQ8-2 [8] = test: Peptide elution and HPLC-MS/MS, DQ8-2; design: species or system human; conditions: 293T DQ8-2+Ii+DM, 2 independent experiments
Procedure, shortened: as §1

DQ2-8 [9] = test: Peptide elution and HPLC-MS/MS, DQ2-8; design: species or system human; conditions: 293T DQ2-8+Ii+DM, 2 independent experiments
Procedure, shortened: as §1

DQ8 [10] = test: Peptide elution and HPLC-MS/MS, DQ8; design: species or system human; conditions: 293T DQ8+Ii+DM, 2 independent experiments
Procedure, shortened: as §1

DQ1 [11] = test: Peptide elution and HPLC-MS/MS, DQ1; design: species or system human
Procedure, shortened: as §1

DQ2 [12] = test: Peptide elution and HPLC-MS/MS, DQ2; design: species or system human; conditions: 293T DQ2+Ii+DM, 2 independent experiments
Procedure, shortened: as §1

DQ8 βT89G = test: Cell surface CLIP by flow cytometry, 293T cells expressing DQ8 βT89G mutant; format: cell-based, human; conditions: 293T + Ii, with vs without DM; βT89G disrupts one H-bond; CLIP/DQ ratio
sDQ6 = test: FP assay of CLIP dissociation from sDQ6; format: binding, human; conditions: 50 nM sDQ6-^488CLIP, sDM 0 to 2000 nM, 37°C, pH 5.0
Procedure, shortened: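 sDQ6 secreted by lentivirus-transduced 293T cells, purified by His-resin then anti-DQ affinity, and thrombin-cleaved overnight. It was loaded with Alexa 488-labelled CLIP (1:5) plus 100 nM sDM for 3 h at 37°C in pH 5.0 citrate-phosphate/NaCl/Tween buffer, then spin-desalted. 50 nM complex, 0–2000 nM sDM and 100 μM unlabelled CLIP1 were read by FP at 37°C. FP was normalised to free-peptide background; rate enhancement was expressed relative to no-DM rate.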

[13] = tested on: DQ2 with Gly at position 53; conditions: ref [22]; cited from earlier work
DQ8 βE86A = test: Cell surface CLIP by flow cytometry, 293T cells expressing DQ8 βE86A mutant; format: cell-based, human; conditions: 293T + Ii, with vs without DM; βE86A disrupts two H-bonds; CLIP/DQ ratio
[14] = molecular target: soluble recombinant HLA-DQ8 (human); test: fluorescence polarisation
[15] = molecular target: soluble recombinant HLA-DQ6 (human); test: fluorescence polarisation

Molecule: CLIP: Class II associated invariant chain peptide; Ii-derived, endogenous on DQ-expressing cells (Ac-VSK(Alexa Fluor 488)MRMATPLLMQ)
CLIP in peptide eluate, with DM (DQ6 [1]): not detected
Cell surface CLIP level, no DM (DQ1 [2]): no detectable CLIP peptide
CLIP peptides eluted, no DM (DQ molecules; 293T DQ+Ii without DM, all DQ alleles, 2 independent experiments): prominently presented by all DQ alleles
Cell surface CLIP upon DM co-expression (DQ6 [3]; 293T DQ6+Ii+DM, 3 independent experiments): complete loss of cell surface CLIP
Cell surface CLIP level, no DM (DQ6 [3]; 293T DQ6+Ii, absence of DM, MFI): high
DM editing of CLIP in T2 cells (DQ alleles in T2 cells): consistent with those obtained with 293T cells
Cell surface CLIP upon DM co-expression (DQ8 [4]; 293T DQ8+Ii+DM, CerCLIP.1 mAb, flow cytometry, 3 independent experiments): retain high levels of cell surface CLIP
Cell surface CLIP level, no DM (DQ8 [4]; 293T DQ8+Ii, absence of DM, CerCLIP.1 mAb, flow cytometry, MFI): high
Reduction in cell surface CLIP by DM (DQ8 [4]; 293T cells co-expressing DM with DQ8): little or no reduction in CLIP levels
Cell surface CLIP upon DM co-expression (DQ2-8 [5]; 293T DQ2-8+Ii+DM, CerCLIP.1 mAb, flow cytometry, 3 independent experiments): retain high levels of cell surface CLIP
Cell surface CLIP level, no DM (DQ2-8 [5]; 293T DQ2-8+Ii, absence of DM, CerCLIP.1 mAb, flow cytometry, MFI): high
Reduction in cell surface CLIP by DM (DQ2-8 [5]; 293T cells co-expressing DM with DQ2-8): little or no reduction in CLIP levels
Cell surface CLIP upon DM co-expression (DQ8-2 [6]; 293T DQ8-2+Ii+DM, CerCLIP.1 mAb, flow cytometry, 3 independent experiments): retain high levels of cell surface CLIP
Cell surface CLIP level, no DM (DQ8-2 [6]; 293T DQ8-2+Ii, absence of DM, CerCLIP.1 mAb, flow cytometry, MFI): high
DM editing resistance relative to DQ8 and DQ2-8 (DQ8-2 [6]; 293T, DQ8-2 trans-dimer): less striking
DM editing of CLIP upon DM co-expression (DQ2 [7]; 293T DQ2+Ii+DM, CerCLIP.1 mAb, flow cytometry, 3 independent experiments): relatively resistant to DM editing
Cell surface CLIP level, no DM (DQ2 [7]; 293T DQ2+Ii, absence of DM, CerCLIP.1 mAb, flow cytometry, MFI): high
DM editing resistance relative to DQ8 and DQ2-8 (DQ2 [7]; 293T, DQ2): less striking

Molecule: LPKPPKPVSKMRMATPLLMQA [CLIP1]
CLIP1 in peptide eluate, with DM (DQ8-2 [8]): detected
CLIP1 in peptide eluate, with DM (DQ2-8 [9]): detected
CLIP1 in peptide eluate, with DM (DQ8 [10]): detected
CLIP peptides in eluate, no DM (DQ1 [11]; 293T DQ1+Ii without DM): detected
CLIP peptides in eluate, with DM (DQ1 [11]; 293T DQ1+Ii+DM): not in samples co-expressing DM
CLIP1 in peptide eluate, with DM (DQ2 [12]): detected

Molecule: DM: non-classical MHC protein HLA-DM catalyzing CLIP release and peptide exchange
Change in DM sensitivity of DQ8 mutant (DQ8 βT89G): little change in DM sensitivity
DM editing of CLIP in T2 cells (DQ alleles in T2 cells): DQ2 and DQ2-8 were less sensitive to DM than DQ8
Hierarchy of DM sensitivity among DQ molecules (DQ8 [4]; 293T DQ+Ii+DM, DQ8 compared with DQ2-8, DQ2, DQ8-2): DQ8 being the least sensitive, followed by DQ2-8, DQ2, and DQ8-2
Dissociation rate versus DM concentration (sDQ6): Peptide dissociation rates increased with increasing DM concentration; also recorded: rates appeared to saturate with increasing DM concentration
DM sensitivity after Gly insertion at α53 of DQ2 [13]: restored DM sensitivity; also recorded: marked increase in DM-mediated rate enhancement in the dissociation of a DQ2 binding peptide
Change in DM sensitivity of DQ8 mutant (DQ8 βE86A): partially restore sensitivity to DM

Molecule: PSSGLGVTKQDLGPVPM [CLIPc, reference compound]
CLIPc detection in eluates (DQ molecules; DQ samples from 293T cells): detected by HPLC-MS/MS from all of the samples (DQ2, DQ2-8 and DQ8-2), except DQ8

intrinsic half-life of the complex [14]: 58 h
intrinsic half-life of the complex [15]: 7 h
Molecule: Ac-VSK(Alexa Fluor 488)MRMATPLLMQ [Alexa Fluor 488-labeled N-acetylated CLIP peptide]
